# Assay results reported in ChEMBL document CHEMBL1141198, “Design and synthesis of tri-ring P3 benzamide-containing aminonitriles as potent, selective, orally effective inhibitors of cathepsin K” (J Med Chem, 2005).
# Assays:
# Cathepsin B = Cathepsin B (Homo sapiens, UniProt P07858); test: Inhibitory constant against human cathepsin B using Boc-Leu-Lys-Arg-AMC substrate
# Rattus norvegicus [1] = test: Terminal half-life in rat administered with 0.5 mg/kg, iv; type: functional, organism-based; parameters: dose 0.5 mg/kg
# Summary of the method: (§1)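 Rats, three per study, cassette iv dosing of up to four compounds. Formulation DMSO (<20%), PEG 400 (<20%) and water at 0.5 mg/mL per compound, given at 1 mL/kg for 0.5 mg/kg per compound.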
# Procathepsin L = Procathepsin L (Homo sapiens, UniProt P07711); test: Inhibitory constant against human cathepsin L using Z-Phe-Arg-AMC substrate
# Sequence of Procathepsin L (P07711 whole entry): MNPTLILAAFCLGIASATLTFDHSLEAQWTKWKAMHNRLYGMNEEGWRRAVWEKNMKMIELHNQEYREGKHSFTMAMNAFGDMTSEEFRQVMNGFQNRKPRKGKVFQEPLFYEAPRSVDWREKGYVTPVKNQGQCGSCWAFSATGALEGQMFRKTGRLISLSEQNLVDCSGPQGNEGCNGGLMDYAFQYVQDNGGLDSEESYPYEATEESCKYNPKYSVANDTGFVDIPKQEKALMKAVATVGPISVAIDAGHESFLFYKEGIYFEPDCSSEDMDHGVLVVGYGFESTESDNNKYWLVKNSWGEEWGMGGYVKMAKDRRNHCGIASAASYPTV
# Summary of the method: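 Recombinant human cathepsin L at 500 pM in 50 mM MES pH 5.5, 2.5 mM DTT, 2.5 mM EDTA, 10% DMSO. Enzyme preincubated with inhibitor (8 concentrations) 30 min at 21–24 °C. Reaction started with 10 μM Z-Phe-Arg-AMC; AMC fluorescence (ex 355/em 460 nm) over first ~5 min. Ki(app) fitted with Morrison tight-binding model.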
# [2] = Plasma clearance in rat administered with 0.5 mg/kg, iv; type: ADME, organism-based; parameters: dose 0.5 mg/kg, route intravenous; summary of the method: as §1
# [3] = Maximum concentration in rat administered with 0.5 mg/kg, iv; type: ADME, organism-based; parameters: dose 0.5 mg/kg, route intravenous; conditions: in vivo
# Rattus norvegicus [4] = test: Mean residence time in rat administered with 0.5 mg/kg, iv; type: functional, organism-based; parameters: dose 0.5 mg/kg; summary of the method: as §1
# Cathepsin S = Cathepsin S (Homo sapiens, UniProt P25774); test: Inhibitory constant against human cathepsin S using Z-Val-Val-Arg-AMC substrate
# Sequence of Cathepsin S (P25774 whole entry): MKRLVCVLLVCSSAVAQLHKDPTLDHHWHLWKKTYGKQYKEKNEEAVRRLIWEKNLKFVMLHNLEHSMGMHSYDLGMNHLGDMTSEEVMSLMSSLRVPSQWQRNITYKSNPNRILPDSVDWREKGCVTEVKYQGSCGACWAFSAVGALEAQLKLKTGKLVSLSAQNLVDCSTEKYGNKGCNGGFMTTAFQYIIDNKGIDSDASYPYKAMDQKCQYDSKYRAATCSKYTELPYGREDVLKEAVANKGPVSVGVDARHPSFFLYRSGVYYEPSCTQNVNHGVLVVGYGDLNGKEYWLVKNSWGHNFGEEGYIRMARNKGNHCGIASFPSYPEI
# Summary of the method: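 Recombinant human cathepsin S at 500 pM in 50 mM MES pH 6.5, 2.5 mM β-mercaptoethanol, 2.5 mM EDTA, 100 mM NaCl, 0.001% BSA, 10% DMSO. 30 min enzyme–inhibitor preincubation at 21–24 °C, 8 inhibitor concentrations. Started with 60 μM Z-Val-Val-Arg-AMC; initial rates by AMC fluorescence (ex 355/em 460). Ki(app) by Morrison tight-binding fit.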
# [5] = Volume of distribution in rat administered with 0.5 mg/kg, iv; type: ADME, organism-based; parameters: dose 0.5 mg/kg, route intravenous; conditions: in vivo, read-out: Vss; summary of the method: as §1
# [6] = target: Cathepsin K (Homo sapiens) (UniProt P43235); test: Inhibitory constant against human cathepsin K using Z-Phe-Arg-AMC substrate
# Osteoclast = test: In vitro bone resorption in isolated rabbit osteoclasts; type: functional, cell-based; conditions: Oryctolagus cuniculus
# Summary of the method: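 Bovine bone degraded by isolated rabbit osteoclasts; collagen degradation read by ELISA. 8-point dose–response curves; IC50 derived.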
# Rattus norvegicus [7] = test: Oral bioavailability in rat; type: functional, organism-based
# Summary of the method: (§2)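 Single-compound rat PK: 0.5 mg/kg iv and 10 mg/kg oral. Bioavailability from oral versus iv exposure.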
# Rattus norvegicus [8] = organism: Rattus norvegicus; test: Terminal half-life in rat; type: functional, organism-based
# [9] = Maximum concentration in rat administered with 10 mg/kg, po; type: ADME, organism-based; parameters: dose 10 mg/kg, route oral; conditions: in vivo; summary of the method: as §2
# Rhesus monkey = test: Reduction of collagen breakdown products in ovariectomized rhesus monkey dosed at 15, 3 and 0.6 mg/kg, po; type: functional, Macaca mulatta; parameters: scale not given: the % may be the effect or the level left
# Summary of the method: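 OVX rhesus monkeys (mean age 15 y, 3 y post-surgery): vehicle 1% carboxymethylcellulose po qd 2 days, then compound po qd 8–11 days at 15, 3 or 0.6 mg/kg, then 3 days vehicle. Controls on vehicle for 13 days. 24-h urine collected pre-dose, during dosing and 10–17 days after; urinary NTx normalized to creatinine (nM/mM).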
# [10] = Maximum concentration in rat administered with 20 mg/kg, po; type: ADME, organism-based; parameters: dose 20 mg/kg, route oral; conditions: in vivo
# Cathepsin K = target: T1, Cathepsin K (Oryctolagus cuniculus, UniProt P43236); test: Inhibitory constant against rabbit cathepsin K using Z-Phe-Arg-AMC substrate; conditions: read-out: Ki app
# T1 sequence (P43236 whole entry): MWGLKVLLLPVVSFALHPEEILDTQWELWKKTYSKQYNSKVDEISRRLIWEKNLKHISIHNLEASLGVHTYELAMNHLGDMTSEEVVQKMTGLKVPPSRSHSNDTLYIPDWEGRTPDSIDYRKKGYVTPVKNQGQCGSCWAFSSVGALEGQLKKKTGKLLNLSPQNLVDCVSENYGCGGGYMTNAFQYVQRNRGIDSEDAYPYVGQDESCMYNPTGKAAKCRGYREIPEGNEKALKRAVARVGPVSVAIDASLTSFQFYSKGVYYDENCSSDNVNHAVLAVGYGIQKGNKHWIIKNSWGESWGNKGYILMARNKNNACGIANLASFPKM
# Rattus norvegicus [11] = test: Time of peak concentration post-dose in rat administered with 10 mg/kg, po; type: functional, organism-based; parameters: dose 10 mg/kg; summary of the method: as §2
# Rattus norvegicus [12] = test: Terminal half-life in rat administered with 10 mg/kg, po; type: functional, organism-based; parameters: dose 10 mg/kg; summary of the method: as §2
Compound,Ki (Cathepsin B; read-out: Ki app) [nM],T1/2 (Rattus norvegicus [1]) [h],Ki (Procathepsin L; read-out: Ki app) [nM],clearance [2] [mL/min/kg],Cmax [3] [nM],MRT (Rattus norvegicus [4]) [h],Ki (Cathepsin S; read-out: Ki app) [nM],Vd [5] [L/kg],Ki ([6]; read-out: Ki app) [nM],IC50 (Osteoclast) [nM],bioavailability (Rattus norvegicus [7]) [%],also measured
N#CCNC(=O)C1(NC(=O)c2ccc(-c3ccc(C4(F)CCNCC4)cc3)cc2)CCCCC1,280,0.783,900,37,660,0.8,7900,1.76,< 0.25,35,,
CC(C)(C)N1CCN(c2nc(-c3ccc(C(=O)NC4(C(=O)NCC#N)CCCCC4)cc3)cs2)CC1,910,,8800,,,,19000,,0.29,1,44,T1/2 (Rattus norvegicus [8]): 1.67 h; Cmax [9]: 800 nM
COCCN1CCC(Oc2ccc(-c3ccc(C(=O)NC4(C(=O)NCC#N)CCCCC4)cc3)cc2)CC1,540,2.02,1200,43,370,1.95,6200,3.27,< 0.25,21,,
N#CCNC(=O)C1(NC(=O)c2ccc(-c3csc(N4CCC(N5CCOCC5)CC4)n3)cc2)CCCCC1,670,,16000,,,,6400,,< 0.25,3,48,T1/2 (Rattus norvegicus [8]): 5.33 h; Cmax [9]: 1700 nM
N#CCNC(=O)C1(NC(=O)c2ccc(-c3ccc(S(=O)(=O)N4CCN(CC(F)(F)F)CC4)cc3)cc2)CCCCC1,56000,0.767,540,40,1200,0.65,5500,1.55,6.1,320,,
N#CCNC(=O)C1(NC(=O)c2ccc(-c3ccc(S(=O)(=O)N4CCNCC4)cc3)cc2)CCCCC1,380,1.3,430,82,1000,0.667,9100,3.29,< 0.25,20,,
CN1CCN(c2nc(-c3ccc(C(=O)NC4(C(=O)NCC#N)CCCCC4)cc3)cs2)CC1,1000,,6000,,,,47000,,0.2,5,68,Activity (Rhesus monkey): 76%; Cmax [10]: 1400 nM; T1/2 (Rattus norvegicus [8]): 3.4 h; Ki (Cathepsin K): 0.5 nM
N#CCNC(=O)C1(NC(=O)c2ccc(-c3csc(N4CCC(N5CCCCC5)CC4)n3)cc2)CCCCC1,690,,8800,,,,42000,,0.45,3,35,T1/2 (Rattus norvegicus [8]): 3.35 h; Cmax [9]: 360 nM
CN1CCCC(Oc2ccc(-c3ccc(C(=O)NC4(C(=O)NCC#N)CCCCC4)cc3)cc2)C1 (centres undefined),870,1.5,2300,104,250,1.35,13000,8.46,0.67,10,,
CC(C)(C)NC1CCN(c2ccc(-c3ccc(C(=O)NC4(C(=O)NCC#N)CCCCC4)cc3)cc2)CC1,,1.93,,84,360,2.17,,10.7,,40,,Ki (Cathepsin B; read-out: Ki): 76000 nM; Ki (Procathepsin L; read-out: Ki): 1600 nM; Ki (Cathepsin S; read-out: Ki): 3900 nM; Ki ([6]; read-out: Ki): < 0.25 nM
CN1CCC(Oc2ccc(-c3ccc(C(=O)NC4(C(=O)NCC#N)CCCCC4)cc3)cc2)CC1,530,1.9,5600,97,320,1.9,12000,11.1,< 0.25,20,,
N#CCNC(=O)C1(NC(=O)c2ccc(-c3ccc(N4CCNCC4)cc3)cc2)CCCCC1,420,1.4,7900,71,500,1.73,4900,7.23,< 0.25,77,21,Tmax (Rattus norvegicus [11]): 2 h; T1/2 (Rattus norvegicus [12]): 1.88 h
CC(C)(C)N1CCN(c2ccc(-c3ccc(C(=O)NC4(C(=O)NCC#N)CCCCC4)cc3)cc2)CC1,510,2.4,11000,67,,2.87,7900,11.2,< 0.25,13,,
N#CCNC(=O)C1(NC(=O)c2ccc(-c3ccc(OC4CCN(CCO)CC4)cc3)cc2)CCCCC1,640,2.05,9100,231,220,1.83,16000,25.3,< 0.25,59,,
N#CCNC(=O)C1(NC(=O)c2ccc(-c3csc(N4CC[C@@H](N)C4)n3)cc2)CCCCC1,3000,0.883,7500,,840,0.893,4500,,1.4,52,,
